Test results taken from ChEMBL document CHEMBL1156051, “Synthesis and evaluation of lysophosphatidylserine analogues as inducers of mast cell degranulation. Potent activities of lysophosphatidylthreonine and its 2-deoxy derivative” (J Med Chem, 2009).
Calls of active or inactive are those of the source. The calls are words filed in the database; no cut-off is given here.

How the values were obtained:
Mast cell [1] = assay: Induction of Wistar rat peritoneal mast cell degradation assessed as concanavalin A-induced histamine release after 15 mins fluorometric assay; type: functional, cell-based; details: 0.25 h
Method in brief: (§1)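 Peritoneal mast cells at 5 × 10^4/mL in HEPES-buffered Tyrode stimulated with analogue plus 100 μg/mL concanavalin A for 15 min at 37 C. Supernatant histamine measured fluorometrically and expressed as percent of total cell histamine. Means ± SE of three independent experiments.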

Mast cell [2] = assay: Induction of C57BL/6 mouse peritoneal mast cell degradation assessed as concanavalin A-induced histamine release after 15 mins fluorometric assay; type: functional, cell-based; details: C57BL/6, Mast cell, 0.25 h
Method in brief: (§2)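 Peritoneal mast cells at 5 × 10^4/mL in HEPES-buffered Tyrode stimulated with analogue plus 10 μg/mL concanavalin A for 15 min at 37 C. Supernatant histamine measured fluorometrically and expressed as percent of total cell histamine. Means ± SE of three independent experiments.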

Mus musculus [3] = assay: Increase in plasma histamine level in iv dosed C57BL/6 mouse after 2 mins by EIA; type: functional, organism-based
Method in brief: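 Mice injected i.v. with analogue in PBS with 0.1% BSA; blood taken 2 min after injection and plasma histamine measured by enzyme immunoassay. Means ± SE of three independent experiments.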

Mast cell [4] = assay: Induction of Wistar rat peritoneal mast cell degradation assessed as concanavalin A-induced histamine release at 0.01 to 10 uM after 15 mins fluorometric assay; type: functional, cell-based; method in brief: as §1
Mast cell [5] = assay: Induction of C57BL/6 mouse peritoneal mast cell degradation assessed as concanavalin A-induced histamine release at 0.01 to 10 uM after 15 mins fluorometric assay; type: functional, cell-based; method in brief: as §2
Rattus norvegicus [6] = assay: Effect on hypothermic effect in iv dosed Wistar rat assessed as reduction in rectal temperature measured every 5 to 10 mins for 60 mins; type: functional, organism-based
Method in brief: (§3)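 Analogue suspended in PBS with 0.1% BSA and given intravenously; rectal temperature read with a rectal probe every 5 or 10 min for 60 min. Means ± SE of three independent experiments.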

Mus musculus [7] = assay: Effect on hypothermic effect in iv dosed C57BL/6 mouse assessed as reduction in rectal temperature measured every 5 to 10 mins for 60 mins; type: functional, organism-based; method in brief: as §3
CHO-K1 [8] = assay: Increase in intracellular calcium level in CHOK1 cells by spectrofluorimetry; type: functional, cell-based; details: Cricetulus griseus
Method in brief: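 Fura-2-loaded mock-transfected CHO-K1 cells were stimulated at 2 μM; [Ca2+]i read as 500 nm emission ratio at 340/380 nm excitation.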

Mus musculus [9] = assay: Effect on hypothermic effect in C57BL/6 mouse assessed as reduction in rectal temperature at 25 to 100 ug, iv measured every 5 to 10 mins for 60 mins; type: functional, organism-based
Method in brief: (§4)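 Analogue suspended in PBS with 0.1% BSA and injected iv into C57BL/6 mice or Wistar rats; rectal temperature recorded by probe every 5 or 10 min for 60 min. Means of three independent experiments.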

[10] = biological target: Probable G-protein coupled receptor 34 (Mus musculus) (UniProt Q9R1K6); assay: Activation of mouse GPR34 expressed in CHOK1 cells assessed as phosphorylated ERK level at 0.01 to 10 uM by Western blotting; type: cell-based; details: CHO-K1
Method in brief: (§5)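 Serum-starved CHO-K1 cells stably expressing flag-tagged GPR34 were stimulated with analogue for 5 min at 37 C and stopped by rapid cooling on ice. Lysates (6 μg protein) were Western blotted with antibodies to phospho-p42/p44 and total p42/p44 MAP kinase. Mock-transfected cells served as control.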

Mast cell [11] = assay: Induction of Wistar rat peritoneal mast cell degradation assessed as anti-DNP IgE-induced histamine release at 0.01 to 10 uM after 15 mins fluorometric assay; type: functional, cell-based
[12] = biological target: Probable G-protein coupled receptor 34 (Mus musculus) (UniProt Q9R1K6); assay: Activation of mouse GPR34 expressed in CHOK1 cells assessed as increase in intracellular calcium level by spectrofluorimetry; type: functional, cell-based; details: CHO-K1
Method in brief: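 Fura-2-loaded CHO-K1 cells stably expressing flag-tagged GPR34 (G418 selection, then anti-flag immunomagnetic positive selection), stimulated with analogue at 2 μM; [Ca2+]i read fluorometrically as ratio of 500 nm emission at 340/380 nm excitation.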

CHO-K1 [13] = assay: Inhibition of forskolin-induced cAMP production in CHOK1 cells at 0.01 to 10 uM after 30 mins by EIA; type: functional, cell-based; details: Cricetulus griseus
Method in brief: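 Mock-transfected CHO-K1 cells were cultured overnight and pretreated 20 min with 0.5 mM IBMX, then costimulated with analogue and 25 μM forskolin for 30 min at 37 C; accumulated cAMP was measured by EIA.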

CHO-K1 [14] = assay: Increase in MAPK level in CHOK1 cells at 0.01 to 10 uM by Western blotting; type: functional, cell-based; details: Cricetulus griseus
Method in brief: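 Serum-starved mock (empty vector) transfected CHO-K1 cells were stimulated for 5 min at 37 C and cooled on ice to stop. Lysates (6 μg protein) were Western blotted for phospho- and total p42/p44 MAP kinase.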

Mast cell [15] = assay: Stimulation of mouse bone marrow-derived mast cell degranulation; type: functional, cell-based
[16] = Cytotoxicity against concanavalin A-stimulated Wistar rat peritoneal mast cells assessed as LDH release at 50 uM; type: cell-based
[17] = biological target: Probable G-protein coupled receptor 34 (Mus musculus) (UniProt Q9R1K6); assay: Activation of mouse GPR34 expressed in CHOK1 cells assessed as total ERK level at 0.01 to 10 uM by Western blotting; type: cell-based; details: CHO-K1; method in brief: as §5
Rattus norvegicus [18] = assay: Effect on hypothermic effect in Wistar rat assessed as reduction in rectal temperature at 20 to 200 ug, iv measured every 5 to 10 mins for 60 mins; type: functional, organism-based; method in brief: as §4
[19] = biological target: Probable G-protein coupled receptor 34 (Mus musculus) (UniProt Q9R1K6); assay: Activation of mouse GPR34 expressed in CHOK1 cells assessed as inhibition of forskolin-induced cAMP production at 0.01 to 10 uM after 30 mins by EIA; type: functional, cell-based; details: CHO-K1
Method in brief: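 CHO-K1 stably expressing flag-tagged mouse GPR34, cultured overnight, pretreated 20 min with 0.5 mM IBMX, then costimulated with analogue plus 25 μM forskolin for 30 min at 37 C; cAMP measured by EIA, level without ligand set as 100%.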

Mus musculus [20] = assay: Effect on hypothermic effect in mast cell-deficient WBB6F1 mouse assessed as reduction in rectal temperature at 10 ug, iv measured every 5 to 10 mins for 60 mins; type: functional, organism-based
Method in brief: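 W/Wv mast cell-deficient mice, with C57BL/6 as comparison, were given 10 μg iv in PBS containing 0.1% BSA. Rectal temperature was monitored every 5 or 10 min for 60 min. Three independent experiments.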

Probable G-protein coupled receptor 34 (Mus musculus), sequence (Q9R1K6 whole entry): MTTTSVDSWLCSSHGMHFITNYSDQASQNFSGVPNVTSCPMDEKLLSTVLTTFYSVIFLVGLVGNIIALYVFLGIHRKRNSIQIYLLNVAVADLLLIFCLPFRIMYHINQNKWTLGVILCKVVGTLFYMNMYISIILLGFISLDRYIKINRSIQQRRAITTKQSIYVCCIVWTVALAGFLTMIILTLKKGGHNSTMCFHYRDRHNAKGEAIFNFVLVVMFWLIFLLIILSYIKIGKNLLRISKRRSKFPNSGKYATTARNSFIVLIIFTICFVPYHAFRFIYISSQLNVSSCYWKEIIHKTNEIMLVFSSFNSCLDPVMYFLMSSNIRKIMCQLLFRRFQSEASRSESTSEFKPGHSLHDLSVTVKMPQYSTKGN

Compound | EC50 (Mast cell [1]) [nM] | EC50 (Mast cell [2]) [nM] | Activity (Mast cell [4]) | Activity (Mast cell [5]) | also measured
CCCCCCCCCCCCCCCCCC(=O)OC[C@@H](COP(=O)(O)OC[C@H](N)C(=O)O)OC | 5000 | – | – | – | –
CCCCCCCCCCCCCCCC(=O)OC[C@@H](O)COP(=O)(O)O[C@H](C)[C@H](N)C(=O)O | 40 | 20 | – | – | Activity (Mus musculus [3]): Active
CCCCCCCCCCCCCCCCCC(=O)OCCCCCOP(=O)(O)OC[C@H](N)C(=O)O | > 10000 | – | inactive | inactive | –
CCCCCCCCCCCCCCCCCC(=O)OC[C@@H](O)COP(=O)(O)O[C@@H](C)[C@H](N)C(=O)O | 2000 | 200 | – | – | Activity (Rattus norvegicus [6]): inactive; Activity (Mus musculus [7]): inactive
CCCCCCCCCCCCCCCCCC(=O)OC[C@H](COP(=O)(O)OC[C@H](N)C(=O)O)OC | 2000 | – | – | – | –
CCCCCCCCCCCCCCCCCC(=O)O[C@H](C)COP(=O)(O)OC[C@H](N)C(=O)O | > 10000 | – | – | – | –
CCCCCCCCCCCCCCCCCC(=O)OCCOP(=O)(O)OC[C@H](N)C(=O)O | > 10000 | – | inactive | inactive | –
CCCCCCCCCCCCCCCCCC(=O)OCCCCOP(=O)(O)OC[C@H](N)C(=O)O | 5000 | – | inactive | inactive | –
CCCCCCCCCCCCCCCCCC(=O)OCCCOP(=O)(O)OC[C@H](N)C(=O)O | 500 | 40 | – | – | –
CCCCCCCCCCCCCCCCCC(=O)OC[C@@H](O)COP(=O)(O)OC[C@H](N)C(=O)OC | > 10000 | – | inactive | inactive | –
CCCCCCCCCCCC(=O)OC[C@@H](O)COP(=O)(O)O[C@H](C)[C@H](N)C(=O)O | 150 | 50 | – | – | –
CCCCCCCCCCCCCCCCCC(=O)OC[C@@H](O)COP(=O)(O)OC[C@H](N)C(=O)O | 400 | 100 | – | – | Activity (CHO-K1 [8]): inactive; Activity (Mus musculus [9]): Active; Activity [10]: Active; Activity (Mast cell [11]): Active; Activity [12]: Active; Activity (CHO-K1 [13]): inactive; Activity (CHO-K1 [14]): inactive; Activity (Mast cell [15]): inactive; Activity [16]: Non-toxic; Activity [17]: Active; Activity (Rattus norvegicus [18]): Active; Activity [19]: Active; Activity (Mus musculus [20]): inactive
